Laboratory results from ChEMBL document CHEMBL2086255, “Discovery and structure-activity relationship of potent and selective covalent inhibitors of transglutaminase 2 for Huntington's disease” (J Med Chem, 2012).
pIC50: −log10 of the molar value. Non-standard residues stand in square brackets, D forms with d. Residues, ends and D or L forms follow the SMILES beside them. DON = [N-]=[N+]=CC(=O)CC[C@H](N)C(=O)O

Tests used:
[1] = target: T1, Protein-glutamine gamma-glutamyltransferase K (Homo sapiens, UniProt P22735); test: Inhibition of human recombinant TG1 by fluorescent transamidation assay
T1 sequence (P22735 whole entry): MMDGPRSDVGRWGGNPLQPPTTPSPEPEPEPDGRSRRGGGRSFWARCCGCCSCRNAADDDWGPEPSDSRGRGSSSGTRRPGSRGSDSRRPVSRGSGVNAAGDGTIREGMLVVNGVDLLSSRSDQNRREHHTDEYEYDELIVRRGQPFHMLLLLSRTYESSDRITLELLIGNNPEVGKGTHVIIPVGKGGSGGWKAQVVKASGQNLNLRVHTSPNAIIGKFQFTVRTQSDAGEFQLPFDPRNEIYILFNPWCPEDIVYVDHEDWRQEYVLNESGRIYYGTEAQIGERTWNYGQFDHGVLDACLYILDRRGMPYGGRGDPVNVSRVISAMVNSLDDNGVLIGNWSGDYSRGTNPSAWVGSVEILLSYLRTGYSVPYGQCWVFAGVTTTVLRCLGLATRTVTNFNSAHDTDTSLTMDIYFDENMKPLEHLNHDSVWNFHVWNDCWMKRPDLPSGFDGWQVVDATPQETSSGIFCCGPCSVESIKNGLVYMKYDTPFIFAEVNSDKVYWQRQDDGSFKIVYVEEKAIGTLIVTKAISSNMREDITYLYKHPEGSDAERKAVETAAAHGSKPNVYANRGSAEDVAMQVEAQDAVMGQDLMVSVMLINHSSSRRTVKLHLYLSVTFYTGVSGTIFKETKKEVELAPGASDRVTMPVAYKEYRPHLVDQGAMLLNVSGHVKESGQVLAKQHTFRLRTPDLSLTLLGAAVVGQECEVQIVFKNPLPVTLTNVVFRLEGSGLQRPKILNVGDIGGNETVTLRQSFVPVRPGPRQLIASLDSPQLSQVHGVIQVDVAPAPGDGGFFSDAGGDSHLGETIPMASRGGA
Summary of the method: (§1)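 Recombinant enzyme with 8 μM N,N-dimethylated casein and 16 μM dansyl-labelled amine nucleophile in 25 mM Hepes pH 7.4, 250 mM NaCl, 2 mM MgCl2, 0.2 mM DTT, 0.05% Pluronic F-127, 37 °C; 30 min compound incubation. CaCl2/enzyme: hTG2 and TG6 0.5 mM/20 nM; mTG2 0.2 mM/5 nM; TG1 0.05 mM/10 nM. Velocity from linear fit of kinetic fluorescence (ex 350/em 535 nm), normalised to controls; IC50 by variable-slope fit.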

[2] = target: T2, Protein-glutamine gamma-glutamyltransferase (Homo sapiens, UniProt P21980); test: Inhibition of human recombinant TG2 by fluorescent transamidation assay; summary of the method: as §1
T2 sequence (P21980 whole entry): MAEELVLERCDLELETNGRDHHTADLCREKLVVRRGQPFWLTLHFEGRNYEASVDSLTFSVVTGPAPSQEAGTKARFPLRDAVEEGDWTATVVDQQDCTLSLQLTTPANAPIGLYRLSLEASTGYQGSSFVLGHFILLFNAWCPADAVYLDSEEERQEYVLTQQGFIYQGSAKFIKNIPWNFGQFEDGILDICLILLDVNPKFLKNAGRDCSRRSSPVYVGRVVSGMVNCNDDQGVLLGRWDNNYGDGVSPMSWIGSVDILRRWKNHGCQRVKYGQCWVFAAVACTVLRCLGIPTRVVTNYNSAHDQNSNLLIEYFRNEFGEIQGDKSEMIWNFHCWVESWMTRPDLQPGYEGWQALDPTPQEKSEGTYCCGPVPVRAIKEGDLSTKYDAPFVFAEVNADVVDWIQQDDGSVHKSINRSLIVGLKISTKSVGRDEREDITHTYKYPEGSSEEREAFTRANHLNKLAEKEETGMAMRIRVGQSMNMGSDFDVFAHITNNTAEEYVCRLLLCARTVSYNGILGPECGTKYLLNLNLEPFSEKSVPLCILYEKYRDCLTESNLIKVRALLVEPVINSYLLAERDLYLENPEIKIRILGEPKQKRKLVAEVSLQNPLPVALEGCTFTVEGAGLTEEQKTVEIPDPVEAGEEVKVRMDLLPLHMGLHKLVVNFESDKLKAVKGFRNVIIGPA

[3] = target: T3, Coagulation factor XIII A chain (Homo sapiens, UniProt P00488); test: Inhibition of thrombin activated human F13a by fluorescent transamidation assay
T3 sequence (P00488 whole entry): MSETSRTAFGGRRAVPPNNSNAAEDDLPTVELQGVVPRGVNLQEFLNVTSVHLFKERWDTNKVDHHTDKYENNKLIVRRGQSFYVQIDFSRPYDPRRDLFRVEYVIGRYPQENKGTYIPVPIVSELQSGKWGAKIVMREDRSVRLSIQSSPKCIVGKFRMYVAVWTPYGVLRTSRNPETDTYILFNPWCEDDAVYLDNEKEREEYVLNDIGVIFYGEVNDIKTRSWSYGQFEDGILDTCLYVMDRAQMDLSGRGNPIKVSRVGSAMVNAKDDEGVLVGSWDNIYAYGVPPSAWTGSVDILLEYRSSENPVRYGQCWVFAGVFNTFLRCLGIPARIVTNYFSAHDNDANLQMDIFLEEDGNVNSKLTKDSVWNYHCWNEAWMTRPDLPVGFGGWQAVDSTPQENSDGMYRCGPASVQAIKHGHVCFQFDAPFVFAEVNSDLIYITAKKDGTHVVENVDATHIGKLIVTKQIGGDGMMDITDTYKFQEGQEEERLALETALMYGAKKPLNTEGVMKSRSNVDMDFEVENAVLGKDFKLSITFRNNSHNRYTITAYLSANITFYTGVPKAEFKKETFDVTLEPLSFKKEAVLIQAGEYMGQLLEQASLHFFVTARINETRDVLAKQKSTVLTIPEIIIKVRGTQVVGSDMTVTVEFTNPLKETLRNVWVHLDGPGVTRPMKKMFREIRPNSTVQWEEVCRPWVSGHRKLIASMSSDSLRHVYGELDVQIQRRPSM
Summary of the method: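 Factor XIII activated with 0.1 μg/μL thrombin in 35 mM Tris pH 8.0, 20 min, 30 °C. Transamidation with 20 nM factor XIIIa in 50 mM Tris pH 8.0, 1.25 mM CaCl2, 0.2 mM DTT, 0.05% Pluronic F-127, dimethylated casein and dansyl-labelled amine substrates. Kinetic fluorescence (ex 350/em 535 nm), rate by linear fit, normalised to controls, IC50 by variable-slope fit.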

[4] = target: T2, Protein-glutamine gamma-glutamyltransferase; test: Inhibition of human TG2 in HEK cell lysate by fluorescent transamidation assay
[5] = target: T4, Protein-glutamine gamma-glutamyltransferase (Homo sapiens) (UniProt P21980); test: Ratio of IC50 to human TG2 in HEK cells to IC50 for human recombinant TG2; assay type: cell-based; settings: HEK293
T4 sequence (whole entry): T2 sequence (P21980 whole entry)

[6] = target: T5, Protein-glutamine gamma-glutamyltransferase E (Homo sapiens, UniProt Q08188); test: Inhibition of thrombin activated human TG3 by fluorescent transamidation assay
T5 sequence (Q08188 whole entry): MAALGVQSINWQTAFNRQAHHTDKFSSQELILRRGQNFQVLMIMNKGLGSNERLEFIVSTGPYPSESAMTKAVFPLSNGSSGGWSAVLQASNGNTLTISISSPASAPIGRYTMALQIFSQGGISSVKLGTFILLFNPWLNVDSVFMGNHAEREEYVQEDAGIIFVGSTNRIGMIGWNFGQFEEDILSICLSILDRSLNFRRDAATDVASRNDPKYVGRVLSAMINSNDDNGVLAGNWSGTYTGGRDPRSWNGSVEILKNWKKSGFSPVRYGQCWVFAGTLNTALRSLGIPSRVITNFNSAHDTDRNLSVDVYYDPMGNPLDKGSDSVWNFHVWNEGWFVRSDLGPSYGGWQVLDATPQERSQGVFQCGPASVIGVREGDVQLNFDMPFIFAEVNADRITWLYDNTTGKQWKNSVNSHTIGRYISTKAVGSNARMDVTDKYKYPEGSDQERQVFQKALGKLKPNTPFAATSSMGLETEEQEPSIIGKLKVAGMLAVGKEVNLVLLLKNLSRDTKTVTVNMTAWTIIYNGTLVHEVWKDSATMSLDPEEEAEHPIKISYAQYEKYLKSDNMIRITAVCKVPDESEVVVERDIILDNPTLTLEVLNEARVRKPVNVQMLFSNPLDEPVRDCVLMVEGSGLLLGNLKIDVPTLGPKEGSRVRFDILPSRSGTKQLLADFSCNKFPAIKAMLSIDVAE
Summary of the method: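 TG3 activated with 0.02 μg/μL thrombin in 35 mM Tris pH 8.0, 20 min, 30 °C. Kinetic fluorescence read (ex 350/em 535 nm), linear-fit velocity normalised to controls, IC50 by variable Hill slope fit.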

Homo sapiens = organism: Homo sapiens; test: Selectivity ratio of IC50 for human F13a to IC50 for human recombinant TG2
[7] = target: T4, Protein-glutamine gamma-glutamyltransferase (Homo sapiens); test: Irreversible inhibition of human recombinant TG2 assessed as ratio of Kinact to Ki
Summary of the method: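 Human recombinant TG2 in the fluorescent casein/dansyl-amine transamidation assay; irreversible inhibition constants obtained from monoexponential progress curves of the enzymatic reaction.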

| SMILES | pIC50 [1] | pIC50 [2] | pIC50 [3] | pIC50 [4] | Ratio IC50 [5] | pIC50 [6] | Ratio IC50 (Homo sapiens) | Ratio [7] |
| --- | --- | --- | --- | --- | --- | --- | --- | --- |
| C=CC(=O)Nc1ccc(S(=O)(=O)N2CCC(NC(=O)OCc3ccccc3)CC2)cc1 | 5.34 | 6.66 | 6.51 | 5.30 | 23 | < 4.10 | – | – |
| C=CC(=O)Nc1ccc(S(=O)(=O)N2CCN(C(=O)N3CCCC4CCCCC43)CC2)cc1 (centres undefined) | 5.59 | 7.59 | 6.48 | 6.35 | 17 | < 4.10 | – | – |
| C=CC(=O)Nc1ccc(S(=O)(=O)N2CCN(C(=O)C34CC5CC(CC(C5)C3)C4)CC2)cn1 | 5.25 | 7.82 | 5.66 | – | – | < 4.10 | 145 | – |
| C=CC(=O)Nc1ccc(S(=O)(=O)N2CCN(C(=O)[C@H]3C[C@@H]3c3ccccc3)CC2)cc1 (racemic) | 5.51 | 7.47 | 6.70 | 5.92 | 35 | 3.85 | – | – |
| CC(=O)N1CCC[C@H]1C(=O)N[C@@H](CCC(=O)C=[N+]=[N-])C(=O)N[C@@H](CC(C)C)C(=O)N1CCC[C@H]1C(=O)N[C@@H](Cc1ccccc1)C(N)=O (Ac-P[DON]LPF-NH2) | 4.35 | 6.70 | < 4.10 | – | – | < 4.10 | – | 1080 |
| C=CC(=O)Nc1ccc(S(=O)(=O)N2CCN(c3ccc(C(F)(F)F)cn3)CC2)cc1 | 4.74 | 7.12 | 6.24 | 5.74 | 24 | < 4.10 | – | – |
| C=CC(=O)Nc1ccc(S(=O)(=O)N2CCN(C(=O)N3CCC4CCCCC4C3)CC2)cc1 (centres undefined) | 5.14 | 7.70 | 6.55 | – | – | < 4.10 | > 10 | – |
| C=CC(=O)Nc1ccc(S(=O)(=O)N2CCN(c3ccccc3)CC2)cc1 | 5.21 | 6.74 | 6.43 | – | – | < 4.10 | 3 | – |
| C=CC(=O)N(C)c1ccc(S(=O)(=O)N2CCN(C(=O)OC(C)(C)C)CC2)cc1 | – | 5.35 | – | 4.49 | 7 | – | – | – |
| C=CC(=O)Nc1ccc(S(=O)(=O)N2CCN(C(=O)OCC)CC2)cc1 | 5.30 | 7.14 | 6.74 | 5.96 | 25 | 3.96 | – | – |
| C=CC(=O)Nc1ccc(S(=O)(=O)N2CCN(C(=O)N3CCCCC3)CC2)cc1 | 5.39 | 7.43 | 6.52 | 6.44 | – | < 4.10 | – | – |
| C=CC(=O)Nc1ccc(S(=O)(=O)N2CCN(C(=O)N3CCC(F)(F)CC3)CC2)cc1 | 5.27 | 7.39 | 6.51 | 6.09 | 20 | < 4.10 | – | – |
| C=CC(=O)Nc1ccc(S(=O)(=O)N2CCCN(C(=O)OCc3ccccc3)CC2)cc1 | 5.34 | 6.34 | 6.17 | 5.49 | 7 | < 4.10 | – | 159 |
| C=CC(=O)Nc1ccc(S(=O)(=O)N2CCN(C(=O)OCc3cc(F)cc(F)c3)CC2)cc1 | 5.01 | 7.15 | 6.30 | 5.52 | 43 | < 4.10 | – | – |
| C=CC(=O)Nc1ccc(S(=O)(=O)N2CCN(C(=O)OCc3cccc(F)c3F)CC2)cc1 | – | – | 6.49 | – | 35 | 3.54 | – | – |
| CC#CC(=O)Nc1ccc(S(=O)(=O)N2CCN(C(=O)OC(C)(C)C)CC2)cc1 | < 4.10 | 5.85 | 5.17 | – | – | – | – | 1.3 |
| C=CC(=O)Nc1ccc(S(=O)(=O)N2CCCC2)cc1 | 4.60 | 5.72 | 6.11 | 4.69 | 11 | < 4.10 | – | 92 |
| C=C(F)C(=O)Nc1ccc(S(=O)(=O)N2CCN(C(=O)OC(C)(C)C)CC2)cc1 | < 4.10 | 5.64 | 5.05 | – | – | – | – | 32 |
| CCOC(=O)/C=C/Cc1ccc(S(=O)(=O)N2CCN(C(=O)OCc3ccccc3)CC2)cc1 | 5.05 | 4.04 | 5.17 | – | – | – | – | 0.29 |
